Measured values as given in ChEMBL document CHEMBL3603756, “Synthesis and apoptotic activity of new pyrazole derivatives in cancer cell lines” (2015).
Calls of active or inactive are those of the source. No cut-off for these calls is given here.

How the values were obtained:
HCT-8 [1] = assay: Induction of apoptosis in human HCT8 cells assessed necrosis level at 50 ug/ml incubated for 24 hrs by annexin V-FITC and propidium iodide staining based flow cytometry (reference value: 1.12%); assay type: functional
HCT-8 [2] = assay: Induction of apoptosis in human HCT8 cells assessed viable cells level at 50 ug/ml incubated for 24 hrs by annexin V-FITC and propidium iodide staining based flow cytometry (reference value: 93.3%); assay type: functional
[3] = Reduction in PRKAA1 gene expression in human Hep2 cells at 50 ug/ml incubated for 24 hrs by real-time PCR method; assay type: functional, cell-based; conditions: HEp-2
Outline: (§1)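 HEp-2 cells were treated 24 h at 10 or 50 µg/mL. Total RNA was extracted with Trizol, and 2 µg was reverse-transcribed. 50 ng cDNA went into TaqMan real-time PCR with beta-actin as endogenous control. Relative expression was calculated by the ∆∆CT method. Each experiment was run three times.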

HCT-8 [4] = assay: Induction of apoptosis in human HCT8 cells assessed late apoptosis level at 50 ug/ml incubated for 24 hrs by annexin V-FITC and propidium iodide staining based flow cytometry (reference value: 4.8%); assay type: functional
[5] = Cytotoxicity against human Hep2 cells assessed as cell viability at 50 ug/ml incubated for 24 hrs by MTS assay; assay type: functional; conditions: HEp-2, 24 h, read-out: Activity
Outline: (§2)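 Cells were held at 37 °C, 5% CO2 in humid air. HEp-2 (5 x 10³/well) and HCT-8 (7 x 10³/well) grew in DMEM + 10% heat-inactivated FBS and got compound (binary dilutions) 24 h after seeding. THP-1 (5 x 10³ cells, RPMI-1640 + 10% FBS) were added directly to the dilutions. Exposure lasted 24 h. MTS (CellTiter 96 AQueous One) read-out was absorbance at 490 nm.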

THP-1 [6] = assay: Cytotoxicity against human THP1 cells assessed as cell viability at 12.5 ug/ml incubated for 24 hrs by MTS assay; assay type: functional; conditions: THP-1, 24 h, read-out: Activity; outline: as §2
HEp-2 [7] = assay: Induction of cell cycle arrest in human Hep2 cells assessed accumulation at S phase at 50 ug/ml incubated for 24 hrs by propidium iodide staining based flow cytometry (reference value: 21.06%); assay type: functional
[8] = Cytotoxicity against human HCT8 cells assessed as cell viability at 12.5 ug/ml incubated for 24 hrs by MTS assay; assay type: functional; conditions: HCT-8, 24 h, read-out: Activity; outline: as §2
THP-1 [9] = assay: Cytotoxicity against human THP1 cells assessed as cell viability at 50 ug/ml incubated for 24 hrs by MTS assay; assay type: functional; conditions: THP-1, 24 h, read-out: Activity; outline: as §2
THP-1 [10] = assay: Cytotoxicity against human THP1 cells assessed as cell viability at 25 ug/ml incubated for 24 hrs by MTS assay; assay type: functional; conditions: THP-1, 24 h, read-out: Activity; outline: as §2
[11] = Reduction in PRKAA1 gene expression in human Hep2 cells at 10 ug/ml incubated for 24 hrs by real-time PCR method; assay type: functional, cell-based; conditions: HEp-2; outline: as §1
[12] = Reduction in PRKAA2 gene expression in human Hep2 cells at 10 ug/ml incubated for 24 hrs by real-time PCR method; assay type: functional, cell-based; conditions: HEp-2; outline: as §1
HCT-8 [13] = assay: Induction of apoptosis in human HCT8 cells assessed early apoptosis level at 50 ug/ml incubated for 24 hrs by annexin V-FITC and propidium iodide staining based flow cytometry (reference value: 0.75%); assay type: functional
HEp-2 [14] = assay: Induction of cell cycle arrest in human Hep2 cells assessed accumulation at S phase at 10 ug/ml incubated for 24 hrs by propidium iodide staining based flow cytometry (reference value: 21.06%); assay type: functional
HEp-2 [15] = assay: Induction of cell cycle arrest in human Hep2 cells assessed accumulation at G0/G1 phase at 50 ug/ml incubated for 24 hrs by propidium iodide staining based flow cytometry (reference value: 74.51%); assay type: functional
[16] = Cytotoxicity against human Hep2 cells assessed as cell viability at 25 ug/ml incubated for 24 hrs by MTS assay; assay type: functional; conditions: HEp-2, 24 h, read-out: Activity; outline: as §2
HEp-2 [17] = assay: Induction of cell cycle arrest in human Hep2 cells assessed accumulation at G2/M phase incubated for 24 hrs by propidium iodide staining based flow cytometry; assay type: functional
HEp-2 [18] = assay: Induction of cell cycle arrest in human Hep2 cells assessed accumulation at G2/M phase at 50 ug/ml incubated for 24 hrs by propidium iodide staining based flow cytometry (reference value: 7.82%); assay type: functional
[19] = Cytotoxicity against human Hep2 cells assessed as cell viability at 12.5 ug/ml incubated for 24 hrs by MTS assay; assay type: functional; conditions: HEp-2, 24 h, read-out: Activity; outline: as §2
HEp-2 [20] = assay: Induction of cell cycle arrest in human Hep2 cells assessed accumulation at G0/G1 phase at 10 ug/ml incubated for 24 hrs by propidium iodide staining based flow cytometry (reference value: 74.51%); assay type: functional
[21] = Cytotoxicity against human HCT8 cells assessed as cell viability at 50 ug/ml incubated for 24 hrs by MTS assay; assay type: functional; conditions: HCT-8, 24 h, read-out: Activity; outline: as §2
[22] = Cytotoxicity against human HCT8 cells assessed as cell viability at 25 ug/ml incubated for 24 hrs by MTS assay; assay type: functional; conditions: HCT-8, 24 h, read-out: Activity; outline: as §2
[23] = Reduction in PRKAA2 gene expression in human Hep2 cells at 50 ug/ml incubated for 24 hrs by real-time PCR method; assay type: functional, cell-based; conditions: HEp-2; outline: as §1
HEp-2 [24] = assay: Induction of cell cycle arrest in human Hep2 cells assessed accumulation at G2/M phase at 10 ug/ml incubated for 24 hrs by propidium iodide staining based flow cytometry (reference value: 7.82%); assay type: functional
HEp-2 [25] = assay: Reduction in pro-caspase-3 levels in human Hep2 cells at 50 ug/ml incubated for 24 hrs by protein array method; assay type: functional, cell-based
HEp-2 [26] = assay: Increase in TRAIL-R1 protein expression in human Hep2 cells at 50 ug/ml incubated for 24 hrs by protein array method; assay type: functional, cell-based
HEp-2 [27] = assay: Increase in caspase-8 levels in human Hep2 cells at 50 ug/ml incubated for 24 hrs by protein array method; assay type: functional, cell-based
HEp-2 [28] = assay: Increase in FADD protein expression in human Hep2 cells at 50 ug/ml incubated for 24 hrs by protein array method; assay type: functional, cell-based
HEp-2 [29] = assay: Increase in cleaved-caspase-3 levels in human Hep2 cells at 50 ug/ml incubated for 24 hrs by protein array method; assay type: functional, cell-based
HEp-2 [30] = assay: Reduction in c-IAP1 levels in human Hep2 cells at 50 ug/ml incubated for 24 hrs by protein array method; assay type: functional, cell-based
HEp-2 [31] = assay: Reduction in HSP27 protein levels in human Hep2 cells at 50 ug/ml incubated for 24 hrs by protein array method; assay type: functional, cell-based
HEp-2 [32] = assay: Induction of apoptosis in human Hep2 cells assessed as increase in p53 S15/S46/S392 phosphorylation level at 50 ug/ml incubated for 24 hrs by protein array method; assay type: functional, cell-based
HEp-2 [33] = assay: Reduction in HSP70 protein levels in human Hep2 cells at 50 ug/ml incubated for 24 hrs by protein array method; assay type: functional, cell-based
HEp-2 [34] = assay: Increase in TRAIL-R2 protein expression in human Hep2 cells at 50 ug/ml incubated for 24 hrs by protein array method; assay type: functional, cell-based
HEp-2 [35] = assay: Reduction in c-IAP2 levels in human Hep2 cells at 50 ug/ml incubated for 24 hrs by protein array method; assay type: functional, cell-based
HEp-2 [36] = assay: Reduction in livin protein levels in human Hep2 cells at 50 ug/ml incubated for 24 hrs by protein array method; assay type: functional, cell-based
HEp-2 [37] = assay: Reduction in XIAP levels in human Hep2 cells at 50 ug/ml incubated for 24 hrs by protein array method; assay type: functional, cell-based
HEp-2 [38] = assay: Reduction in survivin protein levels in human Hep2 cells at 50 ug/ml incubated for 24 hrs by protein array method; assay type: functional, cell-based
HEp-2 [39] = assay: Increase in Fas/TNFRSF6 protein expression in human Hep2 cells at 50 ug/ml incubated for 24 hrs by protein array method; assay type: functional, cell-based

SMILES | Activity (HCT-8 [1]) [%] | Activity (HCT-8 [2]) [%] | Activity [3] | Activity (HCT-8 [4]) [%] | viability at 50 µg/mL [5] [%] | viability at 12.5 µg/mL (THP-1 [6]) [%] | Activity (HEp-2 [7]) [%] | viability at 12.5 µg/mL [8] [%] | viability at 50 µg/mL (THP-1 [9]) [%] | viability at 25 µg/mL (THP-1 [10]) [%] | Activity [11] | Activity [12] | Activity (HCT-8 [13]) [%] | Activity (HEp-2 [14]) [%] | Activity (HEp-2 [15]) [%] | viability at 25 µg/mL [16] [%] | Activity (HEp-2 [17]) | Activity (HEp-2 [18]) [%] | viability at 12.5 µg/mL [19] [%] | Activity (HEp-2 [20]) [%] | further results
Cn1cc(C(=O)/N=C2\SCC(C)(O)N2c2ccc(Br)cc2)cn1 (centres undefined) | 1.34 | 85.7 | Active | 6.76 | 91 | 95 | 28.71 | 98 | 33.9 | 67.4 | Active | Active | 6.22 | 19.2 | 37.33 | 92 | Dose-dependent effect | 39.46 | 100 | 62.35 | viability at 50 µg/mL [21]: 85.7%; viability at 25 µg/mL [22]: 95%; Activity [23]: Active; Activity (HEp-2 [24]): 19.88%
Cn1cc(C(=O)NC(=S)Nc2ccccc2I)cn1 | 2.49 | 91.8 | Active | 3.75 | 90 | 100 | 18.14 | 100 | 31.3 | 84 | Active | Active | 2.01 | 21.88 | 67.6 | 100 | Dose-dependent effect | 15.92 | 100 | 76.4 | viability at 50 µg/mL [21]: 91.8%; viability at 25 µg/mL [22]: 100%; Activity [23]: Active; Activity (HEp-2 [24]): 6.86%
Cn1cc(C(=O)NC(=S)Nc2ccc(I)cc2)cn1 | 1.25 | 93.3 | Active | 3.1 | 93 | 100 | 24.79 | 100 | 35.2 | 79.3 | Active | Active | 2.31 | 17.26 | 74.24 | 100 | Dose-dependent effect | 15.88 | 100 | 71.62 | viability at 50 µg/mL [21]: 93.3%; viability at 25 µg/mL [22]: 100%; Activity [23]: Active; Activity (HEp-2 [24]): 11.98%
Cc1cs/c(=N\C(=O)c2cnn(C)c2)n1-c1ccc(I)cc1 | 1.41 | 91.8 | Active | 3.89 | 90 | 99 | 27.45 | 100 | 37.2 | 86.9 | Active | Active | 2.91 | 23.56 | 50.7 | 100 | Dose-dependent effect | 25.92 | 100 | 66.94 | Activity (HEp-2 [25]): Active; Activity (HEp-2 [26]): Active; Activity (HEp-2 [27]): Active; Activity (HEp-2 [28]): Active; Activity (HEp-2 [29]): Active; Activity (HEp-2 [30]): Active; Activity (HEp-2 [31]): Active; Activity (HEp-2 [32]): Active; Activity (HEp-2 [33]): Active; Activity (HEp-2 [34]): Active; Activity (HEp-2 [35]): Active; Activity (HEp-2 [36]): Active; Activity (HEp-2 [37]): Active; viability at 50 µg/mL [21]: 91.8%; viability at 25 µg/mL [22]: 100%; Activity (HEp-2 [38]): Active; Activity [23]: Active; Activity (HEp-2 [24]): 9.07%; Activity (HEp-2 [39]): Active
Cn1cc(C(=O)NC(=S)Nc2ccc(Br)cc2)cn1 | 1.73 | 91.7 | Active | 3.83 | 90 | 100 | 22.6 | 100 | 37 | 72.9 | Active | Active | 2.78 | 16.97 | 67.63 | 100 | Dose-dependent effect | 18.75 | 100 | 75.28 | viability at 50 µg/mL [21]: 91.7%; viability at 25 µg/mL [22]: 100%; Activity [23]: Active; Activity (HEp-2 [24]): 9.91%
Cc1cs/c(=N\C(=O)c2cnn(C)c2)n1-c1ccc(Br)cc1 | 2.66 | 89.4 | Active | 3.44 | 85 | 97 | 24.2 | 100 | 41.6 | 87.6 | Active | Active | 4.47 | 21.45 | 63.34 | 95 | Dose-dependent effect | 19.45 | 100 | 74.24 | viability at 50 µg/mL [21]: 89.4%; viability at 25 µg/mL [22]: 97%; Activity [23]: Active; Activity (HEp-2 [24]): 7.76%
